# CHO parental Ca: counter-screen for OX1R antagonists: effect in parental CHO cells | parental CHO-K1, ATP-induced calcium, Fluo-8 fluorescence | inhibition, % at 5.6 µM | 330,000 compounds, 0.63% hits;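 active = inhibition above that plate's mean sample inhibition plus 3 SD, cut at about 26% in these data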;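 note: 0% = ATP-challenged DMSO wells and 100% = DMSO wells without ATP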
#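 material = parental CHO cells | also added = ATP as calcium-mobilizing challenge | dosing = single point at 5.6 µM | detection = intracellular calcium via Fluo-8 no-wash fluorescent dye | read-out = % inhibition | benchmarks = low control ATP plus DMSO, high control DMSO only | repeats = one well per compound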
# OX1R antag-1: human HCRTR1 antagonism. O43613. inhibition, % at 5 µM. CHO/OX1R cells, Fluo-8 calcium fluorescence, orexin A. 330,000 compounds, 0.43% hits. AID 434989;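 active = inhibition above its plate's threshold, mean inhibition of all tested compounds on the plate plus 3 SD, cut at about 37% in these data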;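 note: 0% = orexin A challenge wells and 100% = SB-334867-A antagonist wells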
# MPTP inh: inhibitors of mitochondrial permeability transition pore | isolated mouse mitochondria, Ca2+ swelling absorbance, 30 min | inhibition, % at 10 µM | 360,000 compounds, 1.4% hits;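 active = inhibition of 50% or more, scaled per plate between neutral and stimulator controls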;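 note: 0% = DMSO wells given calcium and 100% = 1 mM EGTA wells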
# OX1R antag-2: OX1R (human) antagonism; inhibition, % at 6.6 µM; O43613; OX1R-expressing cells, FRET antagonist read-out; AID 485270; 330,000 compounds, 1.8% hits; in the data active = inhibition mostly above about 38%, no sharp cut-off; inactive = mostly below about 40%;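 note: 0% = agonist challenge alone and 100% = reference antagonist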
# GPR7 antag: blocks human GPR7 receptor signaling; GPR7-expressing cells, fluorescence antagonist assay; inhibition, % at 4.4 µM; 290,000 compounds, 1.1% hits; in the data active = inhibition above about 16%, passing the limit was not always enough;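 note: cells stimulated with the agonist NPW; 0% = agonist with vehicle and 100% = vehicle without agonist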
# Target sequence (P48145 whole entry, looked up): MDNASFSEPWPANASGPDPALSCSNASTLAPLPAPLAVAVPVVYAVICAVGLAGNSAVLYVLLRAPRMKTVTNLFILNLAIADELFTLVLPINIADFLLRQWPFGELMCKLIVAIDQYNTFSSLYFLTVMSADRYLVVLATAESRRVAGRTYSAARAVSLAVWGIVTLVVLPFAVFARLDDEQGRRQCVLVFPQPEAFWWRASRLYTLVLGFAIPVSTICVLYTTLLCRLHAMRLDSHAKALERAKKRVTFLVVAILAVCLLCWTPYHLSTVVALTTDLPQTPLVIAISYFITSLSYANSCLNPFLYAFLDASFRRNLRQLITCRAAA
# * marks the source's active call; other numbers are inactive results; · = no result shown. Only some compounds are listed: those with a hit (about 3.8% of all), similar ones and a draw of the others.
SMILES,CHO parental Ca,OX1R antag-1,MPTP inh,OX1R antag-2,GPR7 antag
O=C(Nc1ccc(Cl)cc1)Nc1cccc2nsnc12,13,2,35,44*,-3
COc1ccccc1CNC(=O)C(NS(=O)(=O)c1cccc2nsnc12)C(C)C (stereo not given),-18,-9,-1,76*,-7
C=CCn1c(SCC(=O)NCCO)nc2sc(C)c(C)c2c1=O,-5,-22,-2,24,7
CC(OC(=O)c1ccc(S(=O)(=O)NCc2ccco2)cc1)C(=O)Nc1ncc(Cl)cc1Cl (stereo not given),2,-15,2,27,-2
Cc1cccn2c(=O)c3cc(C(=O)NCc4ccc(F)cc4)c(=N)n(CC4CCCO4)c3nc12 (stereo not given),-14,-17,0,22,-5
COc1nc(N/N=C/c2cc3c(cc2Br)OCO3)nc(N2CCOCC2)n1,-26,-31,0,13,-17
COc1cc(NC(=O)c2cccc3c(-c4cnn(C)c4)coc23)cc(OC)c1OC,·,·,2,·,·
CC1(c2nnc(Cc3ccccc3)o2)CC(c2cccc(F)c2)=NO1 (stereo not given),-9,-12,1,33,·
CCOc1ccccc1NC(=O)N1CCCN(c2ncccc2C#N)CC1,-10,0,0,2,10
COc1cccc(C(=O)N2CCC(C(=O)NCc3ccc(C)cc3)CC2)c1,-17,-18,0,12,-9
COc1ccc(C(=O)CSc2ccc(-c3ccccc3)nn2)cc1,-11,7,0,69*,-4
Cn1ccnc1C(=O)Cc1ccc([N+](=O)[O-])cc1,-4,-28,1,13,·
O=C(COc1cccc(F)c1)N[C@@H](Cc1ccccc1)c1nc2ccccc2[nH]1,-12,12,16,61*,-2
CCc1nnc(NC(=O)CSc2nnc(Cc3cc(=O)[nH]c(=O)[nH]3)n2-c2cccc(OC)c2)s1,-2,-10,1,12,17*
CC(C)NS(=O)(=O)c1cccc2nsnc12,-4,-7,-1,72*,-12
Cn1ncc2c(O/N=C(\N)c3ccc(C(F)(F)F)cc3)ncnc21,-16,-24,-1,48*,2
O=C(COc1ccc2ccccc2c1)Nc1ccccc1C(=O)O,-2,-10,-1,15,-4
N#C/C(=C\c1cccn1S(=O)(=O)c1ccccc1)S(=O)(=O)c1ccc(F)cc1,·,·,0,·,·
O=C(N/N=C/c1ccc([N+](=O)[O-])cc1)c1cccc(N2CCCC2=O)c1,-12,-18,0,76*,-10
Cc1cccc(C2NC(c3cccc(C)c3)C([N+](=O)[O-])C(C)(C)C2[N+](=O)[O-])c1 (stereo not given),-41,-40,0,13,-2
COc1ccc(CCn2c(=N)c(C(=O)NCC3CCCO3)cc3c(=O)n4cccc(C)c4nc32)cc1 (stereo not given),-17,-38,0,35*,-22
O=C(/C=C/c1ccc([N+](=O)[O-])cc1)OCC(=O)N1CCCC1,-17,-14,0,45*,·
O=C(CSc1nc2nn(-c3ccccc3)c(=O)c-2c2n1CCCCC2)Nc1cccc(F)c1,-20,6,1,11,·
COc1ccc(C(c2nnnn2C2CCCC2)N2CCc3ccccc3C2)cc1OC (stereo not given),·,·,0,·,22*
COc1ccc(NS(=O)(=O)c2cccc(C(=O)NCC(c3ccco3)N3CCCC3)c2)cc1 (stereo not given),-23,-17,-3,17,·
SMILES,CHO parental Ca,OX1R antag-1,MPTP inh,OX1R antag-2,GPR7 antag
CCCCCC(=O)Nc1ccc(S(=O)(=O)Nc2nccc(C)n2)cc1,5,-9,1,7,-6
CC1CC(C)CN(C(=O)c2ccc3c(c2)N(Cc2ccccc2)CCS3)C1 (stereo not given),47*,-30,0,15,-5
CCOc1ccc(OCC(=O)OCC(=O)NNC(=O)c2ccc([N+](=O)[O-])cc2)cc1,7,3,-1,57*,·
O=C(Nc1ccc(N2CCN(c3ccc(C(F)(F)F)cn3)CC2)nc1)c1cccs1,-8,15,3,6,-18
CC(C)c1ccc(S(=O)(=O)N2CCN(C(=O)C3CCCC3)CC2)cc1,-6,-33,1,35,11
CCOc1cccc2cc(-c3nnc(NCc4ccco4)s3)c(=O)oc12,-13,-1,-1,46*,4
O=C(Nc1cc(Sc2ccccn2)cc([N+](=O)[O-])c1)c1ccc([N+](=O)[O-])cc1,41*,44*,14,22,-7
CC(=O)N(Cc1ccccc1)c1ncc2c(n1)c(=O)c(C#N)c1ccccn12,-15,4,0,63*,6
O=C(Nc1cc(C(F)(F)F)ccc1N1CCOCC1)C1Cc2ccccc2CN1C(=O)c1ccco1 (stereo not given),-18,-19,1,17,40*
Cc1ccc(-c2noc(CSc3nnnn3C3CCCCC3)n2)cc1,38*,-16,-1,10,-18
COc1ccccc1C(=O)NC(=O)CSc1nncn1C,40*,1,-2,-5,·
COc1ccc(C(=O)C[n+]2cccc3cc(C)ccc32)cc1,-10,-10,0,30,16
O=C(NC1CCN(Cc2ccccc2)CC1)C(NS(=O)(=O)c1cccc2nsnc12)c1ccccc1 (stereo not given),-23,-36,-3,77,-8
CC(=O)c1sc(N/N=C\c2ccccc2O)nc1C,5,-7,1,51*,-7
O=C(NCCCN1CCOCC1)C(C(=O)NCCCN1CCOCC1)c1ncc(C(F)(F)F)cc1Cl,-4,5,0,16,13
O=C1[C@H]2[C@@H](c3ccc(F)cc3)N3C(=O)N(c4ccc(Br)cc4)C(=O)[C@@]3(Cc3ccccc3)[C@H]2C(=O)N1C1CCCCC1,-23,-45,0,4,-6
CCCCNc1ccc2c3c(cccc13)C(=O)N(CCCC)C2=O,·,·,49,·,37*
Cc1ccc(NC(=O)CN(C2=NC3CS(=O)(=O)CC3S2)c2ccccc2)cc1 (stereo not given),·,·,0,·,·
Cc1ccc(C(=O)NNc2ncnc3c2cnn3C)cc1,0,-13,5,10,-5
CCN1CCN(CC(=O)Nc2ccccc2)C(=O)C1=O,-10,-19,-4,14,15*
CC(C)N(Cc1cc2ccccc2[nH]c1=O)C(=O)c1ccco1,-10,-27,1,8,8
O=C1NC[C@@H](CCCCN2C[C@H](Cc3ccc(O)cc3)N(CCc3ccccc3)C(=O)C2=O)N(Cc2ccccc2)C1=O,·,·,0,·,·
CC1CCC2(CC1)NC(=O)N(CC(=O)NC(=O)Nc1ccc3c(c1)OCCO3)C2=O (stereo not given),-20,-18,2,24,20*
Cc1ccc(Nc2nc(-c3cccnc3)nc3ccccc23)cc1,-32,-6,16,12,-6
O=C(OCc1nnc(-c2ccc([N+](=O)[O-])cc2)o1)C1CC(=O)N(CCc2ccccc2)C1 (stereo not given),-2,-10,0,60*,·
O=C(O)c1ccc(N/N=C/C=C/c2ccc([N+](=O)[O-])o2)cc1,52*,49*,8,63,-2

# Bioassay records from PubChem.
